PLCg1 inh – PLC-gamma1 enzyme inhibitors, primary screen, biochemical, fluorescence, purified enzyme. 370,000 tested, 0.84% active. inhibition, % at 12.2 µM. fluorogenic substrate. AID 720700, 2013
Target sequence (P19174 whole entry, looked up): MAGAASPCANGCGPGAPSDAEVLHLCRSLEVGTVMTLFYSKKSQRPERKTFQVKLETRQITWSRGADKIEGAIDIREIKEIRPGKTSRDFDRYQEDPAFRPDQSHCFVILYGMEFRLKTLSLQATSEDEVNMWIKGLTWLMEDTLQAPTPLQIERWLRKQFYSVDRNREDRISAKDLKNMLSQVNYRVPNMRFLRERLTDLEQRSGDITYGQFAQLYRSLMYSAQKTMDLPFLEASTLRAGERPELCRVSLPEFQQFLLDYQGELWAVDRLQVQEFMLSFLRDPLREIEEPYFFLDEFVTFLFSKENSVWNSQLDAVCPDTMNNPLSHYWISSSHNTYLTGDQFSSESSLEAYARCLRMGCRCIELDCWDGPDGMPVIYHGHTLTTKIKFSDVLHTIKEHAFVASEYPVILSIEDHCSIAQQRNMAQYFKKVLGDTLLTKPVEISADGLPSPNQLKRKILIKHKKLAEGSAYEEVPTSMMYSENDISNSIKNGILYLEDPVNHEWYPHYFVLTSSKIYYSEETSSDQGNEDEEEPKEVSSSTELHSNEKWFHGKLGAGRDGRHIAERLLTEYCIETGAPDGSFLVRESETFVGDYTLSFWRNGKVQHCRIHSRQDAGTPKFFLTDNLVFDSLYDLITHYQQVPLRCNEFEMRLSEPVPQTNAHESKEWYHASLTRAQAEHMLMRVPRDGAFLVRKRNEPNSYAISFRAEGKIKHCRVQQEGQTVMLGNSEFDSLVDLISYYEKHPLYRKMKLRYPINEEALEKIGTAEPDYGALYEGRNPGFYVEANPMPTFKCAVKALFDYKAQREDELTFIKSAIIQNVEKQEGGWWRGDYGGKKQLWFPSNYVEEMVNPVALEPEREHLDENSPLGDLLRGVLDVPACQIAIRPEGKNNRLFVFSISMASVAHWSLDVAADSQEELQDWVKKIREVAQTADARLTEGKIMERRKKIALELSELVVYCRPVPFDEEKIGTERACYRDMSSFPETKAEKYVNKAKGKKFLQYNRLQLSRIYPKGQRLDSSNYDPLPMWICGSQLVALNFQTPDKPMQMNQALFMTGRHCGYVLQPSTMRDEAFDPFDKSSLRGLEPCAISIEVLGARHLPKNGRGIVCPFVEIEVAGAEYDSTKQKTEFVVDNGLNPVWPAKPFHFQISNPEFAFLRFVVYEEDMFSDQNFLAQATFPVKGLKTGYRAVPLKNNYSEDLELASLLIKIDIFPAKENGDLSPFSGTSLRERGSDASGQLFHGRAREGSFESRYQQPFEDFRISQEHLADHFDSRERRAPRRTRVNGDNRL
PLCb3 inh – human PLC-beta3 inhibitors, primary screen, biochemical, fluorescence; 1-phosphatidylinositol 4,5-bisphosphate phosphodiesterase beta-3 (Homo sapiens), Q01970; Purified PLC-beta3, fluorogenic substrate; inhibition, % at 12.2 µM; 370,000 tested, 0.18% active; in the data active = inhibition above about 11%;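 note: 0% = median of compound wells on plate and 100% = full blocker control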
VIM-2 inhibitor – VIM-2 metallo-beta-lactamase inhibitors, primary screen, biochemical, epi-absorbance readout, Pseudomonas aeruginosa enzyme | purified VIM-2, nitrocefin hydrolysis, epi-absorbance fluorescence | inhibition, % at 5.6 µM | 290,000 tested, 0.89% active | AID 1527, 2009;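 active = inhibition above the mean of all tested compounds plus 3 SD, cutoff set per screening run, cut at about 7.5% in these data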;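 note: red hydrolysis product quenches plate fluorescence so inhibitors raise well fluorescence; 0% = enzyme with DMSO and 100% = DMSO without enzyme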
PvdQ inh – P. aeruginosa PvdQ acylase inhibitors, primary screen, biochemical, fluorescence, plate reader and imaging, single point. PvdQ acylase [Pseudomonas aeruginosa LESB58]. purified PvdQ acylase. inhibition, % at 10 µM. 340,000 tested, 0.063% active; in the data active = inhibition above about 30%, passing the limit was not always enough;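 note: 0% = vehicle neutral wells and 100% = reference inhibitor wells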
IMP-1 inhibitor – IMP-1 metallo-beta-lactamase inhibitors, primary screen, biochemical, epi-absorbance readout, Pseudomonas aeruginosa enzyme; 290,000 tested, 0.45% active; inhibition, % at 5.6 µM; metallo-beta-lactamase IMP-1 (Pseudomonas aeruginosa); purified IMP-1, nitrocefin hydrolysis, epi-absorbance fluorescence;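 active = inhibition above the mean plus 3 SD of all compounds in the same screening run, cut at about 4.5% in these data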;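 note: 0% = IMP-1 with DMSO and 100% = DMSO wells lacking enzyme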
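Material – recombinant IMP-1 enzyme, purified · Amount – IMP-1 0.2 nM before substrate addition · Medium – HEPES buffer pH 7.1 with ZnSO4 and Brij 35 · Timing – 25 °C, 15 min preincubation, 25 min reaction · Measured by – plate fluorescence quenching by hydrolysis product, ex 480/em 530 nm · Read-out – percent enzyme inhibition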
PLCgamma1 ctr – PLC-gamma1 enzyme inhibitors, counter-screen for PLC-beta3 inhibitor project, biochemical, fluorescence; inhibition, % at 12.3 µM; AID 743258, 2014; 3,300 tested, 3.1% active; purified PLC-gamma1, fluorogenic substrate; shares compounds with PLCg1 inh
PLCbeta3 conf – PLC-beta3 inhibitor confirmation, biochemical, fluorescence, purified enzyme; shares compounds with PLCg1 inh; fluorogenic substrate fluorescence; inhibition, % at 12.3 µM; 3,300 tested, 1% active; in the data active = inhibition above about 11%
Numbers without * were called inactive; / = not tested or not shown. Shown are actives, neighbours in structure and some others; about 2% of the full set was active somewhere. Cut-off read from the data, not from the text of the source, unless noted: active = inhibition above about 9.5%; inactive = the rest.

SMILES	PLCg1 inh	PLCb3 inh	VIM-2 inhibitor	PvdQ inh	IMP-1 inhibitor	PLCgamma1 ctr	PLCbeta3 conf
CCN(CC)S(=O)(=O)c1cccc(C(=O)N/N=C2\CC(=O)CC(C)(C)C2)c1	-73	-89	1	-3	2	/	/
CCOC(=O)CSc1nnc(Cn2c(=O)sc3ccccc32)n1-c1ccccc1C	8	11*	-2	7	-2	9.5*	-1
CCCCCCCCN1C(=O)[C@@H](CC(=O)N2CCOCC2)C[C@@]2(C(=O)OC)C1=C[C@H](C(C)C)O[C@@H]2C1CC1	7	3	/	/	/	/	/
N#Cc1ccccc1OCC(=O)NNC(=O)CCC1CCCC1	12*	1	/	-16	/	-6	-3
COc1ccc([N+](=O)[O-])cc1NC(=O)C(C)OC(=O)CSC(C)C(=O)Nc1cc(C)on1 (stereo unspecified)	10*	4	/	-21	/	-2	0
O=C1NC(=O)/C(=C\c2ccc(Br)o2)S1	15*	-25	-3	18	-3	-13	-16
CSC[C@H]1CN(c2ccccc2)C(=O)[C@@H]1CC(=O)Nc1ccccc1	9.5*	9	/	/	/	-6	-1
CSc1nnc(-c2ccccc2)o1	3	3	-1	3	-2	/	/
COc1ccccc1/C=C/C(=O)OCCN1C(=O)c2ccccc2C1=O	11*	-4	-1	-11	-1	-14	-12
N#Cc1c2c(c(NCCN3CCOCC3)n3c1nc1ccccc13)CCCC2	-100	-120	3	-9	-3	/	/
CCCSc1nc(C)c(CC(=O)OCC)c(=O)[nH]1	9.7*	7	-6	-2	-4	3	3
Nn1c(SCC(=O)NC2CCCCC2)nnc1-c1n[nH]c2c1CCC2	9	1	/	/	/	/	/
COC(=O)[C@]12C[C@H](CC(=O)NCCCCc3ccccc3)C(=O)N(Cc3ccccc3)C1=C[C@H](C(C)C)O[C@@H]2C1CC1	10*	5	/	/	/	-3	-1
COc1ccc(S[C@]2(C(=O)N3CCN(c4ncccn4)CC3)CC(=O)N(C(=O)c3ccccc3)[C@@H]2c2ccc(OC)cc2)cc1	1	2	/	/	/	/	/
CS(=O)(=O)N(Cc1ccc(C(=O)NC2CCCC2)cc1)c1ccccc1	13*	1	-3	-9	-3	-6	-14
O=C(NC1CCCCC1)C(c1ccncc1)N(Cc1ccc2c(c1)OCO2)C(=O)c1cnsn1 (stereo unspecified)	6	11*	1	-15	-4	-6	-3
COc1ccc2[nH]c3c(c2c1)CCN[C@]31C(=O)N(Cc2cn(Cc3ccccc3)nn2)c2ccccc21	8	1	/	/	/	/	/
COc1cc(Cl)cc(C(c2c(C(=O)O)[nH]c3ccccc23)c2c(C(=O)O)[nH]c3ccccc23)c1O	11*	-9	-2	-6	-2	8	-13
Cc1cc(C)n2nc(SCC(=O)N3CCC(C(=O)O)CC3)nc2n1	9	11*	/	-6	/	3	2
O=C(Nc1ccccc1N1CCOCC1)c1ccc(S(=O)(=O)NCc2ccco2)cc1	3	-2	-1	-11	-1	/	/
O=C(CSc1nnc(-c2ccc(Br)cc2)n1C1CCCCC1)N1CCCC1	16*	6	-3	-12	1	-4	-2
Cc1ccc(CNC(=O)C(C)OC(=O)c2ccco2)cc1 (stereo unspecified)	13*	2	-3	-8	-4	4	2
CCc1cccc(NC(=O)CN(c2ccc(OC)cc2)S(=O)(=O)c2c(C)n[nH]c2C)c1	14*	11*	-4	-2	-4	16*	13*
CC[C@@]1(c2cccc(Cl)c2)C(=O)N(C(=O)OC(C)C)N1C(=O)OC(C)C	1	3	/	/	/	/	/
O=C(Nc1ccccc1N1CCN(C(=O)c2ccc(Cl)cc2)CC1)c1cccc(F)c1	12*	-6	-2	7	-3	-1	-1
SMILES	PLCg1 inh	PLCb3 inh	VIM-2 inhibitor	PvdQ inh	IMP-1 inhibitor	PLCgamma1 ctr	PLCbeta3 conf
Cc1ccc(S(=O)(=O)N2CCCC(C(=O)Nc3c(C)n(C)n(-c4ccccc4)c3=O)C2)cc1 (stereo unspecified)	2	2	/	/	/	/	/
O=C(Cn1cnc2ccccc2c1=O)N1CCCCC1	7	3	/	/	/	/	/
Cc1[nH]n(-c2ccccc2)c(=O)c1CCOC(=O)c1cccc(C(F)(F)F)c1	11*	6	-1	-16	-3	-8	-5
Nc1ccc(O)c2c1C(=O)c1ccccc1C2=O	2	1	4	-4	-1	/	/
Cc1ccccc1NC(=O)c1cccc(C(=O)Nc2ccccc2C)c1	12*	3	/	-25	/	-1	2
Cc1nc(N2CCOCC2)[nH]c(=O)c1[N+](=O)[O-]	13*	-2	-1	-3	-2	1	2
O=C(N[C@@H]1CC[C@H]2SC[C@H](C(=O)O)N2C1=O)OCC1c2ccccc2-c2ccccc21	1	-6	/	/	/	/	/
COc1ccc(CCNC(=O)c2ccc(OC)c(OC)c2)cc1OC	-1	-2	-3	-9	-3	/	/
Cc1ccccc1OCC(=O)OCC(=O)Nc1ccc(S(N)(=O)=O)cc1	1	-4	-2	-15	-2	/	/
Cn1cc(P(=O)(N2CCOCC2)N2CCOCC2)cc1P(=S)(N1CCOCC1)N1CCOCC1	0	3	-2	-7	-1	/	/
COC(=O)[C@]12C[C@H](CC(=O)NCCCCc3ccccc3)C(=O)N(Cc3ccc(Cl)cc3Cl)C1=C[C@H](C(C)(C)C)O[C@@H]2C	-3	-1	/	/	/	/	/
Cc1ccc(-n2nc3c(N4CCC(C(=O)N5CCC(C(N)=O)CC5)CC4)nnc(C)c3c2C)cc1	-137	-213	1	-4	-3	/	/
CCOC(=O)c1cnc2ccc(Br)cc2c1NCC(C)O (stereo unspecified)	12*	5	/	-13	/	-4	-1
Cc1ccc(/C=C/C(=O)O)cc1S(=O)(=O)N1CCc2ccccc2C1	11*	3	-1	-11	-1	5	2
O=C(Cn1nc(C(F)(F)F)c2c1CCCC2)N1CCOCC1	9.6*	1	2	10	-4	-9	-4
COC(=O)[C@]12C[C@H](CC(=O)NCc3ccc(C)o3)C(=O)N(Cc3ccccc3)C1=C[C@H](C(C)(C)C)O[C@@H]2C	10*	8	/	/	/	-9	-5
CN(C)c1ccc(C=Cc2cnccn2)cc1	-196	-274	/	4	/	/	/
COc1cc(C=Nn2c(-c3cc(-c4ccccc4)n[nH]3)n[nH]c2=S)ccc1OC(C)=O	4	-1	/	/	/	/	/
O=S1(=O)c2ccc(Br)cc2OC[C@@H](Cc2ccccc2)N1Cc1cn(CCC2OCCO2)nn1	0	-2	/	/	/	/	/
COc1ccc(C(=O)c2[nH]c(N)c(C(=O)c3ccccc3)c2-c2ccc(OC)c(OC)c2)cc1	-5	-5	/	/	/	/	/
